Data reported in ChEMBL document CHEMBL1149911, “Design and synthesis of peripherally restricted transient receptor potential vanilloid 1 (TRPV1) antagonists” (J Med Chem, 2008).
pIC50: −log10 of the molar value.

What was measured:
[1] = Ratio of drug level in brain to plasma in Sprague-Dawley rat at 5 mg/kg, iv; type: ADME, organism-based; parameters: dose 5 mg/kg, route intravenous
In short: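 Male Sprague-Dawley rats received a single iv dose of 5 mg/kg as a solution in DMSO (n = 3). Plasma and nonperfused whole brain were collected 30 min after dosing. Total compound concentration was measured by HPLC and expressed as a brain-to-plasma ratio.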

[2] = target: T1, Transient receptor potential cation channel subfamily V member 1 (Rattus norvegicus, UniProt O35433); experiment: Antagonist activity at rat TRPV1 expressed in CHO cells assessed as inhibition of capsaicin-induced calcium influx; type: functional, cell-based
T1 sequence (O35433 whole entry): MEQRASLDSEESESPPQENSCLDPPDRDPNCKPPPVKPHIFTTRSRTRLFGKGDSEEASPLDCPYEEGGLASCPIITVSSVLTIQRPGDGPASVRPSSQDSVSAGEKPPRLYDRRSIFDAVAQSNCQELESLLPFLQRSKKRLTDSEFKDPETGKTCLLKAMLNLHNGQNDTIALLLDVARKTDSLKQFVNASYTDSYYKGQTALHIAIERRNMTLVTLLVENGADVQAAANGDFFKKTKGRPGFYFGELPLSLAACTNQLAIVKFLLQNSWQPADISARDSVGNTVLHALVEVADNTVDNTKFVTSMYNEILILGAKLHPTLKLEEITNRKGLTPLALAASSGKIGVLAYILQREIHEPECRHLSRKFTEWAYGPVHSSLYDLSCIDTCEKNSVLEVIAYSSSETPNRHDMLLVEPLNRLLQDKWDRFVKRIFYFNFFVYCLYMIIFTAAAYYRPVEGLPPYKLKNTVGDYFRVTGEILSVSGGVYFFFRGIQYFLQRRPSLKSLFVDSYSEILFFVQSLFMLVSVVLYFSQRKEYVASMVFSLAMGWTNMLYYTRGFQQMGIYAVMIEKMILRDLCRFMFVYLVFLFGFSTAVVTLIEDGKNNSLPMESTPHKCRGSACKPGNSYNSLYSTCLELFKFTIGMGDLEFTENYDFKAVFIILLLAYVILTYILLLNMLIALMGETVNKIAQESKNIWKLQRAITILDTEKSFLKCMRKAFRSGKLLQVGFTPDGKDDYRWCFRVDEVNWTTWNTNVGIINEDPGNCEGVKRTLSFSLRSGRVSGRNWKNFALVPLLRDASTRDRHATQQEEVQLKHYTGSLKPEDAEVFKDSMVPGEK
In short: (§1)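 CHO cells stably expressing rat TRPV1. Uptake of 45Ca2+ was triggered by capsaicin (500 nM) or by acid (pH 5), and test compounds were run over a concentration range. IC50 values are the mean ± SEM of at least two experiments, with triplicate wells at each concentration.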

[3] = target: T1, Transient receptor potential cation channel subfamily V member 1; experiment: Antagonist activity at rat TRPV1 expressed in CHO cells assessed as inhibition of pH 5 acid-induced calcium influx; type: functional, cell-based; in short: as §1
[4] = tested on: Rattus norvegicus; experiment: Inhibition of capsaicin-induced flinching in Sprague-Dawley rat at 10 mg/kg, po administered 1 hr before capsaicin challenge; type: functional
In short: (§2)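 Rats received the test compound orally, then capsaicin. In vivo on-target activity was scored as percent inhibition of the capsaicin-evoked flinching response.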

[5] = Drug level in blood of Sprague-Dawley rat with capsaicin-induced flinching at 10 mg/kg, po administered 1 hr before capsaicin challenge; type: ADME, organism-based; parameters: dose 10 mg/kg, route oral; settings: read-out: Drug uptake
[6] = tested on: Rattus norvegicus; experiment: Inhibition of capsaicin-induced flinching in Sprague-Dawley rat at 3 mg/kg, po administered 1 hr before capsaicin challenge; type: functional; in short: as §2
[7] = Drug level in blood of Sprague-Dawley rat with capsaicin-induced flinching at 3 mg/kg, po administered 1 hr before capsaicin challenge; type: ADME, organism-based; parameters: dose 3 mg/kg, route oral; settings: read-out: Drug uptake
[8] = tested on: Rattus norvegicus; experiment: Toxicity assessed as increase in body core temperature in Sprague-Dawley rat at 10 mg/kg, po by radiotelemetry relative to control; type: organism-based; parameters: dose 10 mg/kg, route oral; settings: in vivo
[9] = tested on: Blood; experiment: Drug level in blood of Sprague-Dawley rat telemetry model at 10 mg/kg, po; type: ADME, organism-based; parameters: dose 10 mg/kg, route oral; settings: in vivo
[10] = tested on: Rattus norvegicus; experiment: Inhibition of capsaicin-induced flinching in Sprague-Dawley rat at 1 mg/kg, po administered 1 hr before capsaicin challenge; type: functional; in short: as §2
[11] = Drug level in blood of Sprague-Dawley rat with capsaicin-induced flinching at 1 mg/kg, po administered 1 hr before capsaicin challenge; type: ADME, organism-based; parameters: dose 1 mg/kg, route oral; settings: read-out: Drug uptake
[12] = tested on: Rattus norvegicus; experiment: Toxicity assessed as increase in body core temperature in Sprague-Dawley rat at 3 mg/kg, po by radiotelemetry relative to control; type: organism-based; parameters: dose 3 mg/kg, route oral; settings: in vivo
[13] = tested on: Blood; experiment: Drug level in blood of Sprague-Dawley rat telemetry model at 3 mg/kg, po; type: ADME, organism-based; parameters: dose 3 mg/kg, route oral; settings: in vivo
[14] = tested on: Rattus norvegicus; experiment: Inhibition of capsaicin-induced flinching in Sprague-Dawley rat at 0.3 mg/kg, po administered 1 hr before capsaicin challenge; type: functional; in short: as §2
[15] = Drug level in blood of Sprague-Dawley rat with capsaicin-induced flinching at 0.3 mg/kg, po administered 1 hr before capsaicin challenge; type: ADME, organism-based; parameters: dose 0.3 mg/kg, route oral; settings: read-out: Drug uptake
[16] = tested on: Rattus norvegicus; experiment: Toxicity assessed as increase in body core temperature in Sprague-Dawley rat at 1 mg/kg, po by radiotelemetry relative to control; type: organism-based; parameters: dose 1 mg/kg, route oral; settings: in vivo
[17] = tested on: Blood; experiment: Drug level in blood of Sprague-Dawley rat telemetry model at 1 mg/kg, po; type: ADME, organism-based; parameters: dose 1 mg/kg, route oral; settings: in vivo
[18] = target: T2, Transient receptor potential cation channel subfamily V member 1 (Homo sapiens, UniProt Q8NER1); experiment: Antagonist activity at human TRPV1 assessed as inhibition of capsaicin-induced calcium influx; type: functional
T2 sequence (Q8NER1 whole entry): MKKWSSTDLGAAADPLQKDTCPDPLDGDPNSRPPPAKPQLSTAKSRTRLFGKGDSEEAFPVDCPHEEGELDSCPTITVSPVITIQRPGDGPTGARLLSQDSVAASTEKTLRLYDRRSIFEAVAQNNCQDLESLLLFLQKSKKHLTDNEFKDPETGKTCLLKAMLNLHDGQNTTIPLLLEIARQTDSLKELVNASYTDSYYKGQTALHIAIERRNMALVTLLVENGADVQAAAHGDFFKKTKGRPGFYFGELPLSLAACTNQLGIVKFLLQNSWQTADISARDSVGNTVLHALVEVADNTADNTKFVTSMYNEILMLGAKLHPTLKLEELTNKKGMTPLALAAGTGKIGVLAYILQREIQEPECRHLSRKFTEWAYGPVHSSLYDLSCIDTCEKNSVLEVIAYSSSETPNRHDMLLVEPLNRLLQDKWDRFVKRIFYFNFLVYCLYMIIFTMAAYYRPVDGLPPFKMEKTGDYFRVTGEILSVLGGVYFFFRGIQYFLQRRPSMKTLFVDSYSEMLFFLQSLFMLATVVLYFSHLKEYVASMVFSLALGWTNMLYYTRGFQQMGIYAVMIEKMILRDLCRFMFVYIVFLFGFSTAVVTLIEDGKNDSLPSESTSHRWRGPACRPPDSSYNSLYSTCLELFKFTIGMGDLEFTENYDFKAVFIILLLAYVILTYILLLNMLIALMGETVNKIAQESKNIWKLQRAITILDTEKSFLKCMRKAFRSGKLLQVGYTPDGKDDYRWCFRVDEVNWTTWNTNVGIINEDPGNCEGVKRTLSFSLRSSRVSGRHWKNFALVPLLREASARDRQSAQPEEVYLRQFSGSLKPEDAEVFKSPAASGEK

[19] = target: T2, Transient receptor potential cation channel subfamily V member 1; experiment: Antagonist activity at human TRPV1 assessed as inhibition of low pH-induced calcium influx; type: functional
[20] = tested on: Rattus norvegicus; experiment: Inhibition of capsaicin-induced flinching in po dosed rat; type: functional, organism-based; in short: as §2
[21] = tested on: Rattus norvegicus; experiment: Toxicity assessed as increase in body temperature in Sprague-Dawley rat at 0.1 to 3 mg/kg, po after 60 mins; type: organism-based; parameters: dose 0.1-3 mg/kg, route oral; settings: in vivo, 1 h
In short: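 Rodents were dosed orally at 0.1–3 mg/kg. Body temperature was recorded 60 min after drug administration and compared across doses.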

| Compound | Kp [1] | pIC50 [2] | pIC50 [3] | further results |
| --- | --- | --- | --- | --- |
| Nc1nc2c(Oc3cc(-c4ccc(C(F)(F)F)cc4)ncn3)cccc2[nH]c1=O | 0.4 |  |  |  |
| CC(=O)Nc1nc2c(Oc3cc(-c4ccc(C(F)(F)F)cc4)nc(N)n3)cccc2s1 | 0.44 |  |  |  |
| CC(C)CN1CCCCC1CNc1nc(C(F)(F)F)ccc1-c1cc(Oc2cccc3[nH]c(=O)c(N)nc23)ncn1 (configuration not stated) | 0.25 | 9.05 | 8.77 |  |
| Nc1nc2c(Oc3cc(-c4ccc(C(F)(F)F)cc4NC(=O)c4ccccn4)ncn3)cccc2[nH]c1=O | 0.21 | 9.15 | 9.15 |  |
| CC(=O)Nc1nc2c(Oc3cc(-c4ccc(C(F)(F)F)cc4NC(=O)NC(C)(C)C)ncn3)cccc2s1 | 0.19 | 8.62 | 8.22 |  |
| CC(C)(C)NC(=O)Nc1cc(C(F)(F)F)ccc1-c1cc(Oc2cccc3[nH]c(=O)c(N)nc23)ncn1 | 0.04 | 8.39 | 8.28 | inhibition in vivo at 10 mg/kg [4]: 43%; concentration at 1 h [5]: 196 ng/mL |
| Nc1nc2c(Oc3cc(-c4ccc(C(F)(F)F)cc4NC(=O)c4ccncc4)ncn3)cccc2[nH]c1=O | 0.07 | 8.48 | 8.68 | inhibition in vivo at 10 mg/kg [4]: 50%; concentration at 1 h [5]: 0.82 ng/mL |
| COC[C@H](C)Nc1nc(Oc2cccc3[nH]c(=O)c(N)nc23)cc(-c2ccc(C(F)(F)F)nc2N)n1 | 0.04 | 8.36 | 8.19 | inhibition in vivo at 10 mg/kg [4]: 23%; concentration at 1 h [5]: 5.48 ng/mL |
| Nc1nc(C(F)(F)F)ccc1-c1cc(Oc2cccc3[nH]c(=O)c(N)nc23)ncn1 | 0.11 | 9.10 | 8.57 | inhibition in vivo at 3 mg/kg [6]: 100%; concentration at 1 h [7]: 252 ng/mL; Activity [8]: 1.1 °C; Drug uptake [9]: 1129.62 ng/mL |
| COCCNc1nc(C(F)(F)F)ccc1-c1cc(Oc2cccc3[nH]c(=O)c(N)nc23)ncn1 | 0.04 | 9.15 | 8.89 | inhibition in vivo at 1 mg/kg [10]: 100%; concentration at 1 h [11]: 19 ng/mL; Activity [12]: 0.6 °C; Drug uptake [13]: 25.35 ng/mL |
| Nc1nc2c(Oc3cc(-c4ccc(C(F)(F)F)nc4N[C@@H]4CCOC4)ncn3)cccc2[nH]c1=O | 0.09 | 8.96 | 9.10 | inhibition in vivo at 3 mg/kg [6]: 30%; concentration at 1 h [7]: 32.8 ng/mL |
| COC[C@H](C)Nc1nc(Oc2cccc3[nH]c(=O)c(N)nc23)cc(-c2ccc(C(F)(F)F)cc2N)n1 | 0.07 | 8.42 | 8.57 | inhibition in vivo at 10 mg/kg [4]: 95%; concentration at 1 h [5]: 342 ng/mL; Activity [8]: 1.2 °C; Drug uptake [9]: 289.24 ng/mL |
| Nc1nc(Oc2cccc3[nH]c(=O)c(N)nc23)cc(-c2ccc(C(F)(F)F)cc2)n1 | 0.07 | 8.43 | 8.59 |  |
| COC[C@@H](C)Nc1nc(Oc2cccc3[nH]c(=O)c(N)nc23)cc(-c2ccc(C(F)(F)F)cc2)n1 | 0.15 | 9.52 | 9.52 |  |
| COCCNc1nc(Oc2cccc3[nH]c(=O)c(N)nc23)cc(-c2ccc(C(F)(F)F)cc2)n1 | 0.05 | 9.22 | 9.10 | inhibition in vivo at 1 mg/kg [10]: 100%; inhibition in vivo at 0.3 mg/kg [14]: 93%; concentration at 1 h [15]: 24.9 ng/mL; Activity [16]: 0.7 °C; Drug uptake [17]: 100.29 ng/mL |
| CC(O)CCNc1nc(Oc2cccc3[nH]c(=O)c(N)nc23)cc(-c2ccc(C(F)(F)F)cc2)n1 (configuration not stated) | 0.03 | 7.79 | 8.06 | inhibition in vivo at 10 mg/kg [4]: 72%; concentration at 1 h [5]: 494 ng/mL |
| CC(Nc1nc(Oc2cccc3[nH]c(=O)c(N)nc23)cc(-c2ccc(C(F)(F)F)cc2)n1)c1ccccn1 (configuration not stated) | 0.04 | 8.55 | 8.24 | inhibition in vivo at 10 mg/kg [4]: 94%; concentration at 1 h [5]: 267 ng/mL; Activity [8]: 0.5 °C; Drug uptake [9]: 241.9 ng/mL |
| COC[C@H](C)Nc1nc(Oc2cccc3[nH]c(=O)c(N)nc23)cc(-c2ccc(C(F)(F)F)cc2)n1 | 0.19 | 9.10 | 9.00 |  |
| CC(=O)Nc1nc2c(Oc3cc(-c4ccc(C(F)(F)F)cc4N)ncn3)cccc2s1 | 0.93 | 7.80 | 8.44 |  |
| CC(C)(C)CN1CCCCC1CNc1nc(Oc2cccc3[nH]c(=O)c(N)nc23)cc(-c2ccc(C(F)(F)F)cc2)n1 (configuration not stated) | 0.24 | 8.70 | 8.68 |  |
| Nc1nc2c(Oc3cc(-c4ccc(C(F)(F)F)nc4NCCN4CCOCC4)ncn3)cccc2[nH]c1=O | 0.04 | 8.66 | 7.73 | inhibition in vivo at 3 mg/kg [6]: 60%; concentration at 1 h [7]: 67.1 ng/mL |
| COCCNc1nc(Oc2cccc3[nH]c(=O)c(N)nc23)cc(-c2ccc(C(F)(F)F)cc2N)n1 | 0.1 | 8.37 | 8.23 | inhibition in vivo at 10 mg/kg [4]: 71%; concentration at 1 h [5]: 298 ng/mL |
| Nc1cc(C(F)(F)F)ccc1-c1cc(Oc2cccc3[nH]c(=O)c(N)nc23)ncn1 | 0.23 | 8.82 | 8.41 |  |
| Nc1nc(Oc2cccc3[nH]c(=O)c(N)nc23)cc(-c2ccc(C(F)(F)F)cc2N)n1 | 0.04 | 7.46 | 7.21 |  |
| CC(=O)Nc1nc2c(Oc3cc(-c4ccc(C(F)(F)F)cc4)ncn3)cccc2s1 [AMG-517] |  |  |  | pIC50 [18]: 9.10; pIC50 [19]: 9.22; EC50 [20]: 0.33 mg/kg; Activity [21]: Active |
